Target: T1, UniProt Q8VF43
T1 sequence (whole entry): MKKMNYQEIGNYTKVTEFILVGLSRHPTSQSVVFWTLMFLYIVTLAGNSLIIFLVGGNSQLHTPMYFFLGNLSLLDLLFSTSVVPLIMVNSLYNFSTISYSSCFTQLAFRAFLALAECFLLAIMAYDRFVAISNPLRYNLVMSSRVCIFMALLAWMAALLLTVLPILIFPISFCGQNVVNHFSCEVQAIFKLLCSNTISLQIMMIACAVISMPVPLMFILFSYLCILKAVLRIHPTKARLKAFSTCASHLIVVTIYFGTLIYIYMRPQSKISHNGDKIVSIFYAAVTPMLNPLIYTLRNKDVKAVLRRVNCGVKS
Conditions: stereoisomer not certain
In short: (§1)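 Transient luciferase assays in mammalian cell lines were common, though methods varied by source. The values come from published papers and their supplementary material, with extra details from the original authors when needed. Responsive refers to a measured signal the original authors judged statistically different from baseline, and non-responsive (inactive) to the remainder.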
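Further: active if original authors judged signal statistically different from baseline.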

Structure (SMILES) | odorant receptor agonist call
CCCCCOC(=O)CCCCC | inactive
C=C(C)C1CCC2(C)OC2C1 (configuration not stated) | inactive
CCCCCCCCOC=O | inactive
CCC(=O)C(=O)CC | inactive
CCOC(=O)CC(C)C | inactive
CCCCCCCCCC(=O)[O-].[H+] | inactive
C=CCOC(=O)CCCCCC | inactive
CCCCCCCCCCO | inactive
OCCCCCCCCCO | inactive
O=C(c1ccccc1)c1ccccc1 | inactive
CCCCOC=O | inactive
CC(=O)C1(C)CC2=C(CCCC2(C)C)CC1C (configuration not stated) | inactive
CC(=O)OCC=C(C)C | inactive
CC12CCC(CC1=O)C2(C)C (configuration not stated) | inactive
CCCCCC(C=O)=Cc1ccccc1 | inactive
COC(OC)c1ccccc1 | inactive
CCCCCCCCS | inactive
CCC=CCCCCC=O | inactive
CCN(CC)CC | inactive
C=C1C2CCC(C2)C1(C)C (configuration not stated) | inactive
CCCCCC=O | inactive
O=C(OCc1ccccc1)c1ccccc1O | inactive
CCOC(=O)C(C)C | inactive
CCC=CCCC=CC=O | inactive
C=CC(=C)CCC=C(C)CCC=C(C)C | inactive
CCCO | inactive
CCCCCC1=C(C)CCC1=O | inactive
CCCCCCOC(C)=O | inactive
Cc1ccc2c(c1)OCC(=O)CO2 | inactive

Target: T2, UniProt Q8VF44
T2 sequence (whole entry): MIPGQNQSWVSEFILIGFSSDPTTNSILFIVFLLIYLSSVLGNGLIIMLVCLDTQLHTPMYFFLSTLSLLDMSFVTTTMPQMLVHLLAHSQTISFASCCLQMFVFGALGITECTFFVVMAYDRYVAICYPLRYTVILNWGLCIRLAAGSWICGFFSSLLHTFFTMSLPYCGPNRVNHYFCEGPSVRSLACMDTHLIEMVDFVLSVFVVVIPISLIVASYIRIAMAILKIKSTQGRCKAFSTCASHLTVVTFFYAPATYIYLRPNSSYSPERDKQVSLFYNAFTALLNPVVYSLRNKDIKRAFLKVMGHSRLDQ
Conditions: stereoisomer not certain
In short: as §1

Structure (SMILES) | odorant receptor agonist call
CCCCCOC(=O)CCCCC | inactive
CCC(=O)C(=O)CC | inactive
CCCCCCCCCC(=O)[O-].[H+] | inactive
CCCCCCC(=O)[O-].[H+] | inactive
C=CCOC(=O)CCCCCC | inactive
CCCCCCCCCCO | inactive
O=C(c1ccccc1)c1ccccc1 | active
CCCCOC=O | inactive
CC(=O)OCC=C(C)C | inactive
CC12CCC(CC1=O)C2(C)C (configuration not stated) | inactive
CCCCCO | inactive
CCCCCCCCS | inactive
CCCCCC=O | inactive
CCC(C(=O)O)c1ccccc1 (configuration not stated) | inactive
CCOC(=O)C(C)C | inactive
O=c1ccc2ccccc2o1 | active
CCCCCC1=C(C)CCC1=O | inactive
CCCCOC(=O)C(C)OC(=O)CCC (configuration not stated) | inactive
CCCCCCOC(C)=O | inactive

Target: T3, UniProt Q8VF52
T3 sequence (whole entry): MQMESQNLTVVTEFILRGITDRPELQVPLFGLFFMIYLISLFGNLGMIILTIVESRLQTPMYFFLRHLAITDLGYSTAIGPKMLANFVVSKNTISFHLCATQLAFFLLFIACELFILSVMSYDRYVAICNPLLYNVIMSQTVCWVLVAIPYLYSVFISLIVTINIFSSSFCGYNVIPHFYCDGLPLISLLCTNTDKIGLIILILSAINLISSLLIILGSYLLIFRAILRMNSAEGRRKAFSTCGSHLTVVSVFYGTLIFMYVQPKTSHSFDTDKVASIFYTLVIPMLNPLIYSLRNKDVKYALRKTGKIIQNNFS
Conditions: stereoisomer not certain
In short: as §1

Structure (SMILES) | odorant receptor agonist call
CCCCCOC(=O)CCCCC | inactive
C=C(C)C1CCC2(C)OC2C1 (configuration not stated) | inactive
CCCCCCCCOC=O | inactive
CCC(=O)C(=O)CC | inactive
CCOC(=O)CC(C)C | inactive
CCCCCCCCCC(=O)[O-].[H+] | inactive
CCCCCCC(=O)[O-].[H+] | inactive
C=CCOC(=O)CCCCCC | inactive
CCCCCCCCCCO | inactive
OCCCCCCCCCO | inactive
O=C(c1ccccc1)c1ccccc1 | inactive
CCCCOC=O | inactive
CC(=O)C1(C)CC2=C(CCCC2(C)C)CC1C (configuration not stated) | inactive
CC(=O)OCC=C(C)C | inactive
CC12CCC(CC1=O)C2(C)C (configuration not stated) | active
CCCCCC(C=O)=Cc1ccccc1 | active
CCCCCO | inactive

Structure (SMILES) | odorant receptor agonist call
COC(OC)c1ccccc1 | inactive
CCCCCCCCS | inactive
CCC=CCCCCC=O | inactive
CCN(CC)CC | inactive
C=C1C2CCC(C2)C1(C)C (configuration not stated) | inactive
CCCCCC=O | inactive
CCC(C(=O)O)c1ccccc1 (configuration not stated) | inactive
O=C(OCc1ccccc1)c1ccccc1O | inactive
CCOC(=O)C(C)C | inactive
CCC=CCCC=CC=O | inactive
C=CC(=C)CCC=C(C)CCC=C(C)C | inactive
CCCO | inactive
O=c1ccc2ccccc2o1 | active
CCCCCC1=C(C)CCC1=O | active
CCCCOC(=O)C(C)OC(=O)CCC (configuration not stated) | inactive
CCCCCCOC(C)=O | inactive
Cc1ccc2c(c1)OCC(=O)CO2 | inactive
